# Exocytosis inh – lytic granule exocytosis inhibition. TALL-104 LAMP-1 surface exposure, flow cytometry; cells stimulated with thapsigargin and PMA. inhibition, % at 10 µM. 360,000 compounds, 0.66% hits;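 active means inhibition above about 55%, limit read from the data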
# MC4R ag barr – human MC4R agonism via beta-arrestin; activation, % at 8.9 µM; 360,000 compounds, 0.98% hits; U2OS MC4R beta-arrestin complementation, luminescence; percent of melanotan II response, DMSO zero; P32245;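 active means activation above a per-plate cutoff, the mean activation of sample wells on that plate plus 3 SD, cut at about 8% in these data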
# MC4R antag cAMP – antagonists of human melanocortin 4 receptor (MC4R). P32245. MC4R-expressing cells, MTII-stimulated cAMP, LANCE TR-FRET. inhibition, % at 6.5 µM. 360,000 compounds, 0.48% hits;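 active means inhibition above its plate's cutoff, the mean of tested wells on that plate plus 3 SD, cut at about 29% in these data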;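 further: 0% = Melanotan II alone and 100% = Melanotan II plus saturating MCL0020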
#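 material = U2OS cells stably expressing human melanocortin 4 receptor (MC4R) | also added = Melanotan II challenge | dosing = single nominal compound dose of 6.5 µM | detection = TR-FRET with Eu-cAMP and labeled anti-cAMP, 671 nm | replication = singlicate | timing = compound 30 min, challenge 1 h, detection 1 h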
# sPLA2-III inh – Blocks human group III sPLA2 activity. QFRET BODIPY PC-A2 liposome hydrolysis, fluorescence. inhibition, % at 12.2 µM. AID 743126. 370,000 compounds, 0.56% hits;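 active means inhibition above mean plus 3 SD of compounds lying within the high and low control bounds, cut at about 19% in these data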;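 further: 0% = median of test compound wells and 100% = no enzyme DMSO wells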
# Target sequence (Q9NZ20 whole entry, looked up): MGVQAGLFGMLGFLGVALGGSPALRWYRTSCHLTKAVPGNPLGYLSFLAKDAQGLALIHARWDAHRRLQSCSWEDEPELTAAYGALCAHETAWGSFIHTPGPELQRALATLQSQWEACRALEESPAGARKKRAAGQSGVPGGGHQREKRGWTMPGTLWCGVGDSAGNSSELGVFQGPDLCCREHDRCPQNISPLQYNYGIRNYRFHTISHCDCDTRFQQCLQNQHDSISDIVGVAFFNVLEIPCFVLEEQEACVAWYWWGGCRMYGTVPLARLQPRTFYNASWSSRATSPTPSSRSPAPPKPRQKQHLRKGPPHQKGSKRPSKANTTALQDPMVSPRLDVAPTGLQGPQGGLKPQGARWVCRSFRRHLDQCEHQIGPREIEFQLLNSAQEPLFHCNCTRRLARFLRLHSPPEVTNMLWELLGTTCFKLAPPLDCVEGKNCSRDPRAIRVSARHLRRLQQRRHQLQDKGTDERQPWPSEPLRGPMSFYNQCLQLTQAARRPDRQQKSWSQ
# Bfl-1 A1 inh – inhibitors of the anti-apoptotic protein A1, read as caspase activation | MEF A1-2A-BIM cells, Caspase-Glo 3/7 luminescence, 3 h; percent of clofoctol response, vehicle zero | caspase activation, % (concentration not given with the values) | 330,000 compounds, 0.066% hits;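 active means over half of replicate activation scores above 10%, or exactly half above 10 with the replicate mean above 10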
# NTR1 agonist – agonists of human neurotensin receptor NTR1. 330,000 compounds, 0.17% hits. AID 493036. NTR1-U2OS beta-arrestin-GFP spot imaging, agonist mode. P30989. activation, % at 20 µM;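 active means activation at or above 40% of the spot to cytoplasm intensity ratio, with at least 20 cells analyzed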;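 further: 0% = DMSO without peptide and 100% = 100 nM NTR1 peptide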
# MC4R barr conf – human MC4R beta-arrestin agonism confirmation. shares compounds with MC4R ag barr. U2OS MC4R beta-arrestin recruitment, luminescence; scaled DMSO 0%, Melanotan II 100%. activation, % at 8.9 µM. 2,400 compounds, 31% hits;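 active means mean activation across replicates above the hit cutoff set in the earlier primary screen, cut at about 8% in these data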
# MOR-DOR barr ag – counter-screen for MC4R agonists: agonists of mu-delta opioid heterodimer; shares compounds with MC4R ag barr; U2OS PathHunter beta-arrestin, beta-gal luminescence; percent of deltorphin B response, DMSO zero; activation, % at 9.2 µM; 2,400 compounds, 5.8% hits; AID 602194;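 active means mean activation across replicates exceeds the hit threshold derived in the earlier primary screen, cut at about 18% in these data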;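 further: 100% = deltorphin B at 0.9 µM final and 0% = DMSO alone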
# An asterisk follows results filed as active; · = not tested or not shown. Sampled rows, rich in hits. Any-hit rate of the full collection: about 2.5%.
SMILES,Exocytosis inh,MC4R ag barr,MC4R antag cAMP,sPLA2-III inh,Bfl-1 A1 inh,NTR1 agonist,MC4R barr conf,MOR-DOR barr ag
Cc1ccc(S(=O)(=O)N2CCN(CC(O)c3ccccc3)CC2)cc1 (stereo not given),0,-3,2,3,0,-2,·,·
O=C(N/N=C/c1ccc(N2CCCCC2)o1)c1ccccc1,6,0,-1,-8,0,·,·,·
C[C@@H](NS(=O)(=O)c1c(F)cccc1F)c1ccccc1,·,·,·,14,·,·,·,·
COC(=O)C(CC(C)C)N(Cc1ccc(Br)cc1)S(=O)(=O)CCl (stereo not given),·,·,·,-10,·,·,·,·
Cn1c(=O)c(C(=O)NNC(=O)c2cccc(Cl)c2)c(O)c2ccccc21,-18,9.8*,7,7,0,5,2,6
O=[N+]([O-])c1ccc(S(=O)(=O)N2CCN=C2SCc2ccc(F)cc2)cc1,1,11*,2,9,0,3,4,8
Cc1cc(C)cc(OCC(=O)Nc2ccccc2C(=O)NCc2ccco2)c1,-1,31*,-1,-6,0,3,1,5
Cc1cccc(-c2nnc(SCC(=O)c3ccc(F)cc3)n2C)c1,·,·,·,-34,·,·,·,·
CC1CCC(C(C)C)C(OC(=O)C[n+]2cc(-c3ccc(Cl)cc3)n3c2CCCCC3)C1 (stereo not given),21,34*,8,-9,0,22,25*,7
CCOc1ccc(Br)cc1S(=O)(=O)Nc1ccc(C(=O)Nc2ccc(C)cc2)cc1,-1,10*,6,-4,1,2,-2,5
COc1cc2nc(SCC(N)=O)n(CCC3=CCCCC3)c(=O)c2cc1OC,-2,12*,7,7,0,7,8.4*,6
COC(=O)[C@]12C[C@H](CC(=O)NCC3CCCCC3)C(=O)N(CCC3=CCCCC3)C1=C[C@H](C(C)C)O[C@@H]2C1CC1,·,·,·,9,·,·,·,·
CCNC(=O)N1CCN(c2ccc(N3CCN(C(=O)NCC)[C@H](C)C3)c(C)c2)[C@H](C)C1,·,·,·,9,·,·,·,·
C[C@@H]1[C@@H](O)C[C@@]2(C[C@H](O)c3ccccc3O2)O[C@H]1c1ccccc1,·,·,·,-4,·,·,·,·
COc1ccc(NC(=O)/C(C#N)=C/c2ccc[nH]2)c(OC)c1,0,10*,-3,4,0,0,-2,12
O=C(CCCN1C(=O)/C(=C\c2cccs2)SC1=S)Nc1ccc(O)cc1,22,10*,26,-22,0,0,16*,2
CCCCCCSc1cccc(-c2nc3cc(C)ccn3c2NCc2ccccc2)c1,20,1,7,7,-2,2,·,·
O=C(NC(=S)NCCN1CCOCC1)c1ccc(Cl)cc1,0,-4,4,7,0,0,·,·
O=C(OC12CCCN(C1)/C(=C/c1cccnc1)C2)c1ccco1 (stereo not given),·,·,·,5,·,·,·,·
NC(CCc1ccccc1)c1csc(Nc2nncc3ccccc23)n1 (stereo not given),46,16*,4,5,·,·,12*,9
O=C(NC1CCCCN(Cc2cccc(F)c2)C1=O)c1ccc(F)cc1 (stereo not given),·,·,·,1,·,·,·,·
COc1ccc(NC(=O)COC(=O)c2ccc3c(c2)OCCO3)cc1OC,5,17*,14,0,-2,3,9.0*,3
O=C1/C(=C\c2ccccn2)SC(=S)N1Nc1ncc(C(F)(F)F)cc1Cl,-5,-1,7,·,1,4,·,·
COc1ccc(NC(=O)CC(c2ccc(F)cc2)c2ccc(OC(C)C)cc2)cc1 (stereo not given),-12,15*,9,-12,0,3,7,3
CN(C)C(=O)/C(=C/c1cn(-c2ccccc2)nc1-c1cccc([N+](=O)[O-])c1)NC(=O)c1ccccc1,-4,-3,2,3,0,8,·,·
SMILES,Exocytosis inh,MC4R ag barr,MC4R antag cAMP,sPLA2-III inh,Bfl-1 A1 inh,NTR1 agonist,MC4R barr conf,MOR-DOR barr ag
N#CCC[C@H]1CC[C@]2(CCCN(C(=O)c3ccc4ccccc4n3)C2)O1,·,·,·,6,·,·,·,·
COC(=O)[C@H](C(C)C)N(Cc1cn(CC2CCCCC2)nn1)S(=O)(=O)c1ccc(F)cc1Br,·,·,·,5,·,·,·,·
C=CCNC(=S)N/N=C/c1cn(-c2ccccc2)nc1-c1ccc(OC)cc1,-5,15*,2,-3,0,8,5,4
CC(=O)Nc1cccc(-c2cc(NC(C)=O)c3ncc(-c4ccc(F)cc4)n3c2)c1,0,17*,5,-12,·,·,11*,1
CCOC(=O)CNC(=O)c1cc(-c2ccccn2)nc2c(C)c(Cl)ccc12,1,30*,15,0,0,6,-3,5
O=C(N/N=C/c1ccccc1)c1ccc(-c2ccccc2)cc1,-6,3,-2,-2,0,1,·,·
COCc1cc(N2CCNC[C@@H]2C)ccc1N1CCS(=O)(=O)CC1,·,·,·,-1,·,·,·,·
Cc1ccccc1N(C(=O)Cc1c[nH]c2ccccc12)C(C(=O)NC1CCCCC1)c1ccco1 (stereo not given),-2,21*,-5,-26,0,0,6,11
CCOC(=O)c1c(NC(=S)Nc2ccc(F)cc2)sc2c1CCC2,1,11*,4,0,0,13,8.5*,4
Cc1cc(Br)ccc1SCC(=O)OCC(O)=C(C#N)c1nc2ccccc2[nH]1,2,6,7,9,·,·,·,·
N#C/C(=C\c1ccc[nH]1)C(=O)Nc1ccccc1Cl,-4,12*,11,-4,-5,-1,0,14
COc1ccc(OC)c(NC(=O)c2cc(-c3cc(C)c(C)cc3O)n[nH]2)c1,4,7,-3,-3,-3,9,·,·
CCCN1C(=O)c2ccccc2NC1c1cc(OC)c(OC)c(OC)c1 (stereo not given),2,-2,7,9,0,-1,·,·
Fc1cccc(Cl)c1/C=N/Nc1c(Cl)cncc1Cl,-1,10*,-6,-1,1,4,4,7
O=[N+]([O-])c1c(NCCCO)cc(Sc2ccc(Cl)cc2)c2nonc12,17,-4,-36,15,2,·,·,·
CCOc1ccc(C(=O)Nc2ccc(NC(=O)c3ccccc3)c(C)c2)cc1[N+](=O)[O-],-5,12*,5,-4,0,0,-3,5
Cc1nc(NC(=O)c2cccc(-c3cc4ccccc4oc3=O)c2)ccc1Br,-4,24*,-5,4,0,25,17*,12
Cc1nc(SCC(=O)Nc2sccc2C(N)=O)c2c(C)c(C)sc2n1,2,1,-8,-4,·,·,·,·

# Screening results (PubChem)
